This passage reports IC50 and inhibition results from ChEMBL document CHEMBL1142302, “Discovery of subnanomolar arginine-glycine-aspartate-based alphaVbeta3/alphaVbeta5 integrin binders embedding 4-aminoproline residues” (J Med Chem, 2008).

*1 amine or outer side, *2 acyl side, *3 side chain or, on linkers, in order; H or OH if unused. Where a SMILES comes first, the peptide text is derived from it. Bridges are numbered along the chain shown (N, C = ends). [ ]: non-standard residue; d: D form. Pro(trans-4-NH2) = O=C([C@@H]1C[C@@H](N[*:3])CN1[*:1])[*:2]

In test [1] the target is T1, Integrin alpha-V/beta-5 (Homo sapiens, UniProt P06756+P18084). The test can be described thus: Displacement of [125I]echistatin from human integrin alpha-V-beta-5 receptor by solid phase assay. The class given is protein-complex assay. In a few lines: (§1)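 Competitive binding to purified human integrin protein (αVβ3 or αVβ5) measured as inhibition of [¹²⁵I]-echistatin specific binding over a range of inhibitor concentrations. Each point is the mean ± SEM of triplicate determinations, and IC50 is read from the inhibition curves.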
Background: In a radioligand displacement assay an active substance lowers the binding of a labelled ligand.
Target sequence in this assay (P06756 31-889 limits assumed): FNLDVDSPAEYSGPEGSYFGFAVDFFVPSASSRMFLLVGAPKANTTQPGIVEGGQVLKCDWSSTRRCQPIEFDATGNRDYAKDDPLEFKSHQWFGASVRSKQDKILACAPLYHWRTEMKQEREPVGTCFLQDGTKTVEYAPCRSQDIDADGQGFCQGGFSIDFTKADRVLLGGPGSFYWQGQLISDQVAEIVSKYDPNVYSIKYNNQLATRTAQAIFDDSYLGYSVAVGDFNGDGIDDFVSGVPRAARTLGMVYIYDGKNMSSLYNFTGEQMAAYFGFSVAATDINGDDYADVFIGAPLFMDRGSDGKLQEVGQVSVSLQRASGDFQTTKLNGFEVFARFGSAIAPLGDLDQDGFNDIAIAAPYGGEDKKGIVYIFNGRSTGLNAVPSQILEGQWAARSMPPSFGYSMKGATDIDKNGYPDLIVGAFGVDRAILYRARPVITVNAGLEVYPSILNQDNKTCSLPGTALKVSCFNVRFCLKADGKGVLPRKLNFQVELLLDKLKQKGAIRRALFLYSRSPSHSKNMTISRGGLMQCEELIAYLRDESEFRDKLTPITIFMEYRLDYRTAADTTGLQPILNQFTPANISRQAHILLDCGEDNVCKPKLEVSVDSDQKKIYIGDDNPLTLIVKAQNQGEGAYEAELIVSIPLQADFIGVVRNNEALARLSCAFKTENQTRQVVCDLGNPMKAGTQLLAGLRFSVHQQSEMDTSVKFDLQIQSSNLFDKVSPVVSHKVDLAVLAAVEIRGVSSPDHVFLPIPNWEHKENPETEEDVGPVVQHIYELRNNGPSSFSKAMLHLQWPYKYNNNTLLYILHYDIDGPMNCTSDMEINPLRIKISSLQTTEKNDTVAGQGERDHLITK
Target sequence in this assay (P06756 891-1048 limits assumed): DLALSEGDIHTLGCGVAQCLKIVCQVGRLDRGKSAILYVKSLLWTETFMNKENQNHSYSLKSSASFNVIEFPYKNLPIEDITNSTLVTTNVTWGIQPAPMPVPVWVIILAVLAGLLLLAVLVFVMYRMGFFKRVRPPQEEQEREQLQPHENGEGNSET
Target sequence in this assay (P18084 24-799 limits assumed): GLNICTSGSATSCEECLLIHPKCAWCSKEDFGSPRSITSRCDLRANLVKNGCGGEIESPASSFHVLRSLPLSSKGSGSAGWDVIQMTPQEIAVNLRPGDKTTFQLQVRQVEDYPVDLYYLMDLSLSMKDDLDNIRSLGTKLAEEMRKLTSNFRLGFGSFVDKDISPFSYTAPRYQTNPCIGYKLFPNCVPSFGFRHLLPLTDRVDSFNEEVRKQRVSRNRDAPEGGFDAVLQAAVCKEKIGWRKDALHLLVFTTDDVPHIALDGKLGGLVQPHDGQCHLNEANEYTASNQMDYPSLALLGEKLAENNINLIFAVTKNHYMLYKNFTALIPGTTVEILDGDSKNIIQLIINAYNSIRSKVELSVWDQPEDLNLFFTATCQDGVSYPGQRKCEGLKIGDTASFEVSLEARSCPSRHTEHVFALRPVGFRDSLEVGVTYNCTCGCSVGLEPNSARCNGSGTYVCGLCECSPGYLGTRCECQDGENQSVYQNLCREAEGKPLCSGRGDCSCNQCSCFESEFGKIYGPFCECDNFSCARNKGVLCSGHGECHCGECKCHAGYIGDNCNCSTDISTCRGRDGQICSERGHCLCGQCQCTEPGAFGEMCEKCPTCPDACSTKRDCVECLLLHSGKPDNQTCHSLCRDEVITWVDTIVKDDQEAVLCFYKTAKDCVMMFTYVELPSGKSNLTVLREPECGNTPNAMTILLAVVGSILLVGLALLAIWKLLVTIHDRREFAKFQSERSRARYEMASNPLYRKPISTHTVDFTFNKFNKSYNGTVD

The target in test [2] is T2, Integrin alpha-V/beta-3 (Homo sapiens, UniProt P05106+P06756). Kind of test: Displacement of [125I]echistatin from human integrin alpha-V-beta-3 receptor by solid phase assay. The class given is protein-complex assay. A digest of the protocol: as §1
Target sequence in this assay (P05106 27-788 limits assumed): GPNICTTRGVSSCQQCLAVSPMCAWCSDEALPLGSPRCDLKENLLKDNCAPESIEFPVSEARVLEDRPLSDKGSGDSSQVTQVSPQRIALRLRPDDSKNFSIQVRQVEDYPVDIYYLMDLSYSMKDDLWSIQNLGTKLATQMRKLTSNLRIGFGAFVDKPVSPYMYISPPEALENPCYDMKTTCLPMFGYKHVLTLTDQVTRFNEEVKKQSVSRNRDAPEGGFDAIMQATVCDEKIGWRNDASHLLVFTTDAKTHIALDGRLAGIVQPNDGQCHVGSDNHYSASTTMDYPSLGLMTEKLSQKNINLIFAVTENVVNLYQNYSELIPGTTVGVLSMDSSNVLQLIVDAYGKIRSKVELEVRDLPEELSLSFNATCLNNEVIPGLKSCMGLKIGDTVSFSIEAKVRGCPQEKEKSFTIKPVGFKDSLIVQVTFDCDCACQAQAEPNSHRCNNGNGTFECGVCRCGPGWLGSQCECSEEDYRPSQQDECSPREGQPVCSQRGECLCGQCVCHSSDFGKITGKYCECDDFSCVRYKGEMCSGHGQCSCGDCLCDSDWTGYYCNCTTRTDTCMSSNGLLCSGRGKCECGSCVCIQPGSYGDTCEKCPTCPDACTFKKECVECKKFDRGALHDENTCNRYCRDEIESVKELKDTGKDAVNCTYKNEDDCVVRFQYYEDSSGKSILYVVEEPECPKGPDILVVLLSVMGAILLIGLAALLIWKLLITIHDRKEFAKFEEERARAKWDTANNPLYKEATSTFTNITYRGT
Target sequence in this assay (P06756 31-889 limits assumed): as the sequence (P06756 31-889 limits assumed) above
Target sequence in this assay (P06756 891-1048 limits assumed): as the sequence (P06756 891-1048 limits assumed) above
In test [3] the target is T2, Integrin alpha-V/beta-3. Kind of test: Displacement of [125I]echistatin from human integrin alpha-V-beta-3 receptor low affinity state by solid phase assay relative to control. The test is classed as protein-complex assay. On the set-up: concentration or dose not given beside the values. The conditions noted are these: concentration not given here. A digest of the protocol:
(§2)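 Competition for [125I]-echistatin specific binding to purified human αvβ3 or αvβ5 integrin protein. Inhibition was plotted against test compound concentration. Each point is the mean ± SEM of triplicate determinations.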

Test [4] deals with T2, Integrin alpha-V/beta-3. The test can be described thus: Displacement of [125I]echistatin from human integrin alpha-V-beta-3 receptor high affinity state by solid phase assay relative to control. As to conditions: concentration not given here. The arrangement: concentration or dose not given beside the values. The test is classed as protein-complex assay. A digest of the protocol:
as §2

Test [5] deals with T2, Integrin alpha-V/beta-3. The test can be described thus: Displacement of [125I]echistatin from human integrin alpha-V-beta-3 receptor low affinity state by solid phase assay. The class given is protein-complex assay.
Target sequence in this assay (P05106 27-788 limits assumed): as the sequence (P05106 27-788 limits assumed) above
Target sequence in this assay (P06756 31-889 limits assumed): as the sequence (P06756 31-889 limits assumed) above
Target sequence in this assay (P06756 891-1048 limits assumed): as the sequence (P06756 891-1048 limits assumed) above
Test [6] concerns the target T2, Integrin alpha-V/beta-3. Kind of test: Inhibition of human integrin alpha-V-beta-3 receptor mediated K562 cell adhesion to vitronectin. The test is classed as cell-based.
Target sequence in this assay (P05106 27-788 limits assumed): as the sequence (P05106 27-788 limits assumed) above
Target sequence in this assay (P06756 31-889 limits assumed): as the sequence (P06756 31-889 limits assumed) above
Target sequence in this assay (P06756 891-1048 limits assumed): as the sequence (P06756 891-1048 limits assumed) above
Test [7] deals with T3, Integrin alpha-5/beta-1 (Homo sapiens, UniProt P05556+P08648). The test can be described thus: Inhibition of human integrin alpha-5-beta-1 receptor mediated WM115 cell adhesion to vitronectin. The class given is cell-based, WM-115.
The target in test [8] is T2, Integrin alpha-V/beta-3. Kind of test: Inhibition of human integrin alpha-v-beta-3 receptor mediated WM115 cell adhesion to vitronectin. The test is classed as cell-based, WM-115.
Target sequence in this assay (P05106 27-788 limits assumed): as the sequence (P05106 27-788 limits assumed) above
Target sequence in this assay (P06756 31-889 limits assumed): as the sequence (P06756 31-889 limits assumed) above
Target sequence in this assay (P06756 891-1048 limits assumed): as the sequence (P06756 891-1048 limits assumed) above
The target of test [9] is T3, Integrin alpha-5/beta-1. The test can be described thus: Inhibition of human integrin alpha5beta1 receptor mediated K562 cell adhesion to vitronectin. The class given is cell-based.
In test [10] the target is T1, Integrin alpha-V/beta-5. The test can be described thus: Displacement of [125I]echistatin from human integrin alpha-V-beta-5 receptor low affinity state by solid phase assay. The class given is protein-complex assay.
Target sequence in this assay (P06756 31-889 limits assumed): as the sequence (P06756 31-889 limits assumed) above
Target sequence in this assay (P06756 891-1048 limits assumed): as the sequence (P06756 891-1048 limits assumed) above
Target sequence in this assay (P18084 24-799 limits assumed): as the sequence (P18084 24-799 limits assumed) above
Test [11] has as its target T1, Integrin alpha-V/beta-5. The test can be described thus: Displacement of [125I]echistatin from human integrin alpha-V-beta-5 receptor high affinity state by solid phase assay relative to control. The test is classed as protein-complex assay. The conditions noted are these: concentration not given here.
The target in test [12] is T1, Integrin alpha-V/beta-5. Kind of test: Displacement of [125I]echistatin from human integrin alpha-V-beta-5 receptor low affinity state by solid phase assay relative to control. The class given is protein-complex assay. As to conditions: concentration not given here.

Consider `NC(N)=NCCC[C@@H]1NC(=O)CNC(=O)[C@@H](CC(=O)O)N[C@H]2CCC[C@H]3CC[C@H](C1=O)N3C2=O`, for which the figures for the IC50 on Integrin alpha-V/beta-5 [1] and on Integrin alpha-V/beta-3 [2] were 0.9 nM and 5.64 nM, respectively.

Regarding `N=C(N)NCCC[C@@H]1NC(=O)[C@@H]2C[C@@H](CN2C(=O)c2ccccc2)NC(=O)[C@H](CC(=O)O)NC(=O)CNC1=O`, the figures for the inhibition at Integrin alpha-V/beta-3 [3] and at Integrin alpha-V/beta-3 [4] were 42.2% and 57.8%, respectively.

Regarding `CCC(=O)N1C[C@@H]2C[C@H]1C(=O)N[C@@H](CCCNC(=N)N)C(=O)NCC(=O)N[C@@H](CC(=O)O)C(=O)N2`, the results for the inhibition on Integrin alpha-V/beta-3 [3] and at Integrin alpha-V/beta-3 [4] were 57.9% and 42.1%, respectively.

On to `N=C(N)NCCC[C@@H]1NC(=O)[C@@H]2CC[C@H](C2)NC(=O)[C@H](CC(=O)O)NC(=O)CNC1=O`, for which the IC50 on Integrin alpha-V/beta-5 [1] stood at 1.12 nM; on Integrin alpha-V/beta-3 [2], 0.26 nM.

In the case of `NC(N)=NCCC[C@@H]1NC(=O)[C@@H]2C[C@@H](CN2C(=O)c2ccccc2)NC(=O)[C@H](CC(=O)O)NC(=O)CNC1=O`, the IC50 at Integrin alpha-V/beta-3 [5] turned out to be 600 nM; at Integrin alpha-V/beta-3 [2], 5.15 nM.

As to `N=C(N)NCCC[C@@H]1NC(=O)[C@@H]2C[C@H](CN2)NC(=O)[C@H](CC(=O)O)NC(=O)CNC1=O` (H-[Pro(trans-4-NH2)]RGD; lactam 1-C), the values for the inhibition on Integrin alpha-V/beta-3 [3] and on Integrin alpha-V/beta-3 [4] were 15.5% and 84.5%, respectively.

On to `NC(N)=NCCC[C@@H]1NC(=O)[C@@H]2C[C@H](CN2C(=O)c2ccccc2)NC(=O)[C@H](CC(=O)O)NC(=O)CNC1=O`, for which the values for the concentration for half-maximal inhibition (IC50) on Integrin alpha-V/beta-3 [5] and at Integrin alpha-V/beta-3 [2] were 327 nM and 174 nM, respectively.

Take `COC(=O)[C@H]1[C@@H]2NC(=O)[C@H](CC(=O)O)NC(=O)CNC(=O)[C@H](CCCNC(=N)N)NC(=O)[C@H](C(C)C)NC(=O)[C@@H]21`: the IC50 was 20 nM on Integrin alpha-V/beta-3 [6], 1500 nM against Integrin alpha-5/beta-1 [7], 20 nM on Integrin alpha-V/beta-3 [8] and 1500 nM at Integrin alpha-5/beta-1 [9].

For the compound `CCC(=O)N1C[C@@H]2C[C@H]1C(=O)N[C@@H](CCCN=C(N)N)C(=O)NCC(=O)N[C@@H](CC(=O)O)C(=O)N2`, the IC50 on Integrin alpha-V/beta-3 [5] was found to be 251 nM; on Integrin alpha-V/beta-3 [2], 5.6 nM.

As for `N=C(N)NCCC[C@@H]1NC(=O)[C@@H]2C[C@H](CN2C(=O)c2ccccc2)NC(=O)[C@H](CC(=O)O)NC(=O)CNC1=O`, the inhibition came out at 68.4% on Integrin alpha-V/beta-3 [3] and 31.6% at Integrin alpha-V/beta-3 [4].

For `CCCCCCCN1C[C@@H]2C[C@H]1C(=O)N[C@@H](CCCN=C(N)N)C(=O)NCC(=O)N[C@@H](CC(=O)O)C(=O)N2`, the half-inhibitory concentration (IC50) at Integrin alpha-V/beta-5 [10] turned out to be 62.3 nM; at Integrin alpha-V/beta-3 [5], 178 nM; at Integrin alpha-V/beta-5 [1], 36.1 nM; at Integrin alpha-V/beta-3 [2], 2.84 nM.

As for `CCCCCCCN1C[C@@H]2C[C@H]1C(=O)N[C@@H](CCCNC(=N)N)C(=O)NCC(=O)N[C@@H](CC(=O)O)C(=O)N2`, the inhibition at Integrin alpha-V/beta-3 [3] stood at 46.3%; at Integrin alpha-V/beta-5 [11], 29%; on Integrin alpha-V/beta-5 [12], 71%; on Integrin alpha-V/beta-3 [4], 53.7%.

A word on the IC50: it is the point on the concentration scale where inhibition reaches its midpoint. The inhibition is the change of the read-out against control, counted positive when it falls.
